ChEMBL document CHEMBL1138559, “Synthesis and in vitro anti-HIV evaluation of a new series of 6-arylmethyl-substituted S-DABOs as potential non-nucleoside HIV-1 reverse transcriptase inhibitors” (Eur J Med Chem, 2009)

Tests used:
[1] = system: Human immunodeficiency virus 1; test: Antiviral activity against HIV1 3B infected in human MT4 cells assessed as inhibition of virus-induced cytopathic effect after 4 days by MTT assay; assay type: functional, organism-based; details: Human immunodeficiency virus 1, 3B, MT4, 96 h
Procedure, shortened: (§1)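 MT-4 cells at 1 × 10^5 cells/mL infected at MOI 0.02 (virus stocks titrated in MT-4, as CCID50), then put at once into wells with serial compound dilutions (DMSO stocks, 50 mM or higher). Incubation 4 days, 37 °C. Viable cells counted by MTT. IC50 taken as concentration protecting 50% of infected cells.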

[2] = system: Human immunodeficiency virus 2; test: Antiviral activity against HIV2 ROD infected in human MT4 cells assessed as inhibition of virus-induced cytopathic effect after 4 days by MTT assay; assay type: functional, organism-based; details: Human immunodeficiency virus 2, ROD, MT4, 96 h; procedure, shortened: as §1
[3] = Cytotoxicity against human MT4 cells by MTT assay; assay type: cell-based
Procedure, shortened: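 Uninfected MT-4 cells run in parallel with the antiviral plates, with serial compound dilutions from DMSO stocks (50 mM or higher), for 4 days at 37 °C. Viability read by MTT. CC50 is the concentration that lowers viability of uninfected cells by 50%.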

[4] = Selectivity index, ratio of CC50 for human MT4 cells to IC50 for HIV1 3B; assay type: functional
Procedure, shortened: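 Ratio CC50/IC50. CC50 comes from MTT viability of uninfected MT-4 cells, and IC50 from MTT protection of HIV-1-infected MT-4 cells (MOI 0.02). Both were read after 4 days at 37 °C in parallel assays.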

| SMILES | IC50 [1] | IC50 [2] | CC50 [3] | Ratio CC50/IC50 [4] |
| --- | --- | --- | --- | --- |
| CCc1c(Cc2c(Cl)cccc2Cl)nc(SCc2ccc([N+](=O)[O-])cc2)[nH]c1=O | 0.36 µM | > 278 µM | > 278 µM | >772 |
| CCc1c(Cc2c(Cl)cccc2Cl)nc(SCc2ccc(OC)cc2)[nH]c1=O | 0.16 µM | > 287 µM | > 287 µM | >1793 |
| COc1ccc(CSc2nc(Cc3ccc(-c4ccccc4)cc3)c(C)c(=O)[nH]2)cc1 | > 100 µM | > 100 µM | 100 µM | <1 |
| COc1ccc(CSc2nc(Cc3cccc4ccccc34)c(C(C)C)c(=O)[nH]2)cc1 | 0.21 µM | > 37.4 µM | 37.4 µM | 178 |
| COc1ccc(CSc2nc(Cc3ccc(Br)cc3)c(C)c(=O)[nH]2)cc1 | > 290 µM | > 290 µM | > 290 µM | – |
| COc1ccc(CSc2nc(Cc3ccccc3Br)c(C)c(=O)[nH]2)cc1 | 1.04 µM | > 179 µM | 179 µM | 172 |
| COc1ccc(CSc2nc(Cc3cc(C)cc(C)c3)c(C)c(=O)[nH]2)cc1 | 1.1 µM | > 329 µM | > 329 µM | >299 |
| Cc1cc(C)cc(Cc2nc(SCc3ccc([N+](=O)[O-])cc3)[nH]c(=O)c2C)c1 | 5.46 µM | > 316 µM | > 316 µM | >58 |
| COc1ccc(CSc2nc(Cc3cc(C(F)(F)F)cc(C(F)(F)F)c3)c(C)c(=O)[nH]2)cc1 | > 256 µM | > 256 µM | > 256 µM | – |
| CCc1c(Cc2cc(C)cc(C)c2)nc(SCc2ccc(OC)cc2)[nH]c1=O | 0.12 µM | > 317 µM | > 317 µM | >2642 |
| CCc1c(Cc2ccc(Br)cc2)nc(SCc2ccc(OC)cc2)[nH]c1=O | > 281 µM | > 281 µM | > 281 µM | – |
| CCc1c(Cc2ccccc2Br)nc(SCc2ccc([N+](=O)[O-])cc2)[nH]c1=O | 0.74 µM | > 272 µM | > 272 µM | >368 |
| CCc1c(Cc2cccc(Br)c2)nc(SCc2ccc(OC)cc2)[nH]c1=O | 0.28 µM | > 201 µM | 201 µM | 718 |
| CCc1c(Cc2ccc(-c3ccccc3)cc2)nc(SCc2ccc(OC)cc2)[nH]c1=O | > 194 µM | > 194 µM | 194 µM | <1 |
| Cc1c(Cc2cc(C(F)(F)F)cc(C(F)(F)F)c2)nc(SCc2ccc([N+](=O)[O-])cc2)[nH]c1=O | > 248 µM | > 248 µM | > 248 µM | – |
| CCc1c(Cc2cc(C)cc(C)c2)nc(SCc2ccccc2)[nH]c1=O | 0.95 µM | > 343 µM | > 343 µM | >361 |
| CCc1c(Cc2cc(C(F)(F)F)cc(C(F)(F)F)c2)nc(SCc2ccc([N+](=O)[O-])cc2)[nH]c1=O | > 242 µM | > 242 µM | > 242 µM | – |
| CCc1c(Cc2cc(C(F)(F)F)cc(C(F)(F)F)c2)nc(SCc2ccc(OC)cc2)[nH]c1=O | ≥ 9.47 µM | > 249 µM | > 249 µM | <=26 |
| COc1ccc(CSc2nc(Cc3cccc(Br)c3)c(C)c(=O)[nH]2)cc1 | 6.42 µM | > 290 µM | > 290 µM | >45 |
| Cc1c(Cc2cccc(Br)c2)nc(SCc2ccc([N+](=O)[O-])cc2)[nH]c1=O | 14.2 µM | > 280 µM | > 280 µM | >20 |
| Cc1c(Cc2ccccc2Br)nc(SCc2ccc([N+](=O)[O-])cc2)[nH]c1=O | 1.46 µM | > 246 µM | ≥ 246 µM | >=168 |
| CCc1c(Cc2cc(C)cc(C)c2)nc(SCc2ccc([N+](=O)[O-])cc2)[nH]c1=O | 0.16 µM | > 305 µM | > 305 µM | >1906 |
| CCc1c(Cc2cccc3ccccc23)nc(SCc2ccc(OC)cc2)[nH]c1=O | 1.32 µM | > 227 µM | 261 µM | 198 |
| CCc1c(Cc2cccc(Br)c2)nc(SCc2ccc([N+](=O)[O-])cc2)[nH]c1=O | 1.34 µM | > 187 µM | 187 µM | 139.6 |
| CCc1c(Cc2ccccc2Br)nc(SCc2ccc(OC)cc2)[nH]c1=O | 0.23 µM | > 165 µM | 165 µM | 717 |
| O=c1[nH]cnc2c1ncn2[C@H]1CC[C@@H](CO)O1 [DIDANOSINE] | 5.37 µM | 2.71 µM | ≥ 529 µM | >=98 |
| Cc1c(Sc2ccccc2)n(COCCO)c(=O)[nH]c1=O [HEPT] | 5.06 µM | > 405 µM | ≤ 399 µM | 79 |
